# Source: ChEMBL document CHEMBL4229344 (Eur J Med Chem, 2018)
# Activity calls are given as the source filed them. The rule behind the calls is not given here.
# Key:
# [1] = system: Tyrosine-protein kinase ABL1 (Homo sapiens), P00519 [F317L]; assay: Binding affinity to human phosphorylated ABL1 F317L mutant (S229 to K512 residues) expressed in mammalian expression system assessed as residual binding level at 1 uM by Kinomescan method relative to control
# Summary of the method: (§1)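 Single-concentration (1 μM) competition-binding screen run by KINOMEscan against a panel of 468 purified kinases and mutants. The read-out is the relative binding activity of the test compound to each kinase.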
# [2] = target: Serine/threonine-protein kinase 36 (Homo sapiens) (UniProt Q9NRP7); assay: Binding affinity to wild-type human partial length STK36 (M1 to T271 residues) expressed in bacterial expression system assessed as residual binding level at 1 uM by Kinomescan method relative to control
# [3] = target: Discoidin domain-containing receptor 2 (Homo sapiens) (UniProt Q16832); assay: Binding affinity to wild-type human partial length DDR2 (V555 to E855 residues) expressed in mammalian expression system assessed as residual binding level at 1 uM by Kinomescan method relative to control
# Summary of the method: (§2)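 Kinome-wide competition binding screen against a panel of 468 purified kinases/mutants, with the test compound at a single concentration of 1 μM. Read-out is the relative binding activity of each kinase in the presence of compound.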
# [4] = target: MAP kinase-activated protein kinase 5 (Homo sapiens) (UniProt Q8IW41); assay: Binding affinity to wild-type human partial length MAPKAPK5 (M1 to D322 residues) expressed in mammalian expression system assessed as residual binding level at 1 uM by Kinomescan method relative to control
# [5] = target: Serine/threonine-protein kinase MRCK alpha (Homo sapiens) (UniProt Q5VT25); assay: Binding affinity to wild-type human partial length MRCKA (L57 to V418 residues) expressed in bacterial expression system assessed as residual binding level at 1 uM by Kinomescan method relative to control; summary of the method: as §2
# [6] = system: ALK tyrosine kinase receptor (Homo sapiens), Q9UM73 [C1156Y]; assay: Binding affinity to wild-type human partial length ALK C1156Y mutant (I1088 to E1409 residues) expressed in mammalian expression system assessed as residual binding level at 1 uM by Kinomescan method relative to control
# Summary of the method: (§3)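 Single-concentration KINOMEscan (DiscoverX) binding screen at 1 μM against a panel of 468 purified kinases and mutants. The read-out is binding relative to control.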
# [7] = system: NCI-H1703; assay: Induction of apoptosis in human NCI-H1703 cells assessed as cleaved PARP expression level at 0.3 to 10 uM after 72 hrs by Western blot analysis; type: functional, cell-based
# Summary of the method: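 Cells exposed to compound or DMSO for the stated periods, then lysed and immunoblotted for PARP and caspase-3 cleavage, with β-actin as loading control. NCI-H1703 stimulation used PDGF AA at 100 ng/mL.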
# [8] = target: Ephrin type-A receptor 4 (Homo sapiens) (UniProt P54764); assay: Binding affinity to wild-type human partial length EPHA4 (T601 to R897 residues) expressed in bacterial expression system assessed as residual binding level at 1 uM by Kinomescan method relative to control; summary of the method: as §2
# [9] = target: Phosphatidylinositol 3-kinase C2 domain-containing subunit gamma (Homo sapiens) (UniProt O75747); assay: Binding affinity to wild-type human partial length PIK3C2G (M1 to I1446 residues) expressed in mammalian expression system assessed as residual binding level at 1 uM by Kinomescan method relative to control
# [10] = target: Serine/threonine-protein kinase PAK 2 (Homo sapiens) (UniProt Q13177); assay: Binding affinity to wild-type human partial length PAK2 (P151 to R525 residues) expressed in bacterial expression system assessed as residual binding level at 1 uM by Kinomescan method relative to control
# Summary of the method: (§4)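 KINOMEscan competition binding against a panel of 468 purified kinases/mutants, compound tested at 1 μM; readout is relative binding activity versus control.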
# [11] = target: Mitogen-activated protein kinase 9 (Homo sapiens) (UniProt P45984); assay: Binding affinity to wild-type human full length JNK2 (M1 to Q382 residues) expressed in mammalian expression system assessed as residual binding level at 1 uM by Kinomescan method relative to control
# Summary of the method: (§5)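 KINOMEscan competition binding against 468 purified kinases/mutants, test compound at 1 µM; residual binding relative to control.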
# [12] = target: Inhibitor of nuclear factor kappa-B kinase subunit alpha (Homo sapiens) (UniProt O15111); assay: Binding affinity to wild-type human full length IKK-alpha (M1 to E745 residues) expressed in mammalian expression system assessed as residual binding level at 1 uM by Kinomescan method relative to control; summary of the method: as §1
# [13] = target: Ribosomal protein S6 kinase alpha-2 (Homo sapiens) (UniProt Q15349); assay: Binding affinity to wild-type human partial length C-terminal RSK3 kinase domain 2 (V403 to K700 residues) expressed in bacterial expression system assessed as residual binding level at 1 uM by Kinomescan method relative to control
# [14] = target: Ankyrin repeat and protein kinase domain-containing protein 1 (Homo sapiens) (UniProt Q8NFD2); assay: Binding affinity to wild-type human partial length ANKK1 (M1 to A305 residues) expressed in mammalian expression system assessed as residual binding level at 1 uM by Kinomescan method relative to control; summary of the method: as §3
# [15] = target: Casein kinase I isoform gamma-1 (Homo sapiens) (UniProt Q9HCP0); assay: Binding affinity to wild-type human partial length CSNK1G1 (T15 to S353 residues) expressed in bacterial expression system assessed as residual binding level at 1 uM by Kinomescan method relative to control
# [16] = target: NT-3 growth factor receptor (Homo sapiens) (UniProt Q16288); assay: Binding affinity to wild-type human partial length TRKC (Q531 to G825 residues) expressed in mammalian expression system assessed as residual binding level at 1 uM by Kinomescan method relative to control; summary of the method: as §4
# [17] = target: Atypical kinase COQ8B, mitochondrial (Homo sapiens) (UniProt Q96D53); assay: Binding affinity to wild-type human full length ADCK4 (M1 to S544 residues) expressed in bacterial expression system assessed as residual binding level at 1 uM by Kinomescan method relative to control; summary of the method: as §5
# [18] = target: Calcium/calmodulin-dependent protein kinase type 1G (Homo sapiens) (UniProt Q96NX5); assay: Binding affinity to wild-type human partial length CAMK1G (M1 to A342 residues) expressed in bacterial expression system assessed as residual binding level at 1 uM by Kinomescan method relative to control
# [19] = target: Dual specificity mitogen-activated protein kinase kinase 7 (Homo sapiens) (UniProt O14733); assay: Binding affinity to wild-type human full length MKK7 (M1 to R419 residues) expressed in mammalian expression system assessed as residual binding level at 1 uM by Kinomescan method relative to control; summary of the method: as §3
# [20] = target: Serine/threonine-protein kinase Nek9 (Homo sapiens) (UniProt Q8TD19); assay: Binding affinity to wild-type human partial length NEK9 (P32 to R328 residues) expressed in bacterial expression system assessed as residual binding level at 1 uM by Kinomescan method relative to control; summary of the method: as §4
# [21] = target: Dual specificity mitogen-activated protein kinase kinase 3 (Homo sapiens) (UniProt P46734); assay: Binding affinity to wild-type human full length MEK3 (M1 to S318 residues) expressed in mammalian expression system assessed as residual binding level at 1 uM by Kinomescan method relative to control; summary of the method: as §3
# Dual specificity mitogen-activated protein kinase kinase 7 (Homo sapiens), sequence (O14733 whole entry, the tested form may be a part): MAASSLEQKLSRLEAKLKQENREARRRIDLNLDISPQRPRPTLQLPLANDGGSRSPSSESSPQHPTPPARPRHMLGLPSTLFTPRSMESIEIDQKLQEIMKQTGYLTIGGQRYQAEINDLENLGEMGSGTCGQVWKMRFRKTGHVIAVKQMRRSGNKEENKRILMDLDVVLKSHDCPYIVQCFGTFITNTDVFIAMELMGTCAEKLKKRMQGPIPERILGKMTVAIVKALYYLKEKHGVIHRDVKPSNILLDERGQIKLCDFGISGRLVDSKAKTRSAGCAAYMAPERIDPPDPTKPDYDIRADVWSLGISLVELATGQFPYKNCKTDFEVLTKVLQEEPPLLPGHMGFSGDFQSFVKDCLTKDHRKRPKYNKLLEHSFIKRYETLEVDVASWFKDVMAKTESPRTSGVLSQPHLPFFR
# Discoidin domain-containing receptor 2 (Homo sapiens), sequence (Q16832 whole entry, the tested form may be a part): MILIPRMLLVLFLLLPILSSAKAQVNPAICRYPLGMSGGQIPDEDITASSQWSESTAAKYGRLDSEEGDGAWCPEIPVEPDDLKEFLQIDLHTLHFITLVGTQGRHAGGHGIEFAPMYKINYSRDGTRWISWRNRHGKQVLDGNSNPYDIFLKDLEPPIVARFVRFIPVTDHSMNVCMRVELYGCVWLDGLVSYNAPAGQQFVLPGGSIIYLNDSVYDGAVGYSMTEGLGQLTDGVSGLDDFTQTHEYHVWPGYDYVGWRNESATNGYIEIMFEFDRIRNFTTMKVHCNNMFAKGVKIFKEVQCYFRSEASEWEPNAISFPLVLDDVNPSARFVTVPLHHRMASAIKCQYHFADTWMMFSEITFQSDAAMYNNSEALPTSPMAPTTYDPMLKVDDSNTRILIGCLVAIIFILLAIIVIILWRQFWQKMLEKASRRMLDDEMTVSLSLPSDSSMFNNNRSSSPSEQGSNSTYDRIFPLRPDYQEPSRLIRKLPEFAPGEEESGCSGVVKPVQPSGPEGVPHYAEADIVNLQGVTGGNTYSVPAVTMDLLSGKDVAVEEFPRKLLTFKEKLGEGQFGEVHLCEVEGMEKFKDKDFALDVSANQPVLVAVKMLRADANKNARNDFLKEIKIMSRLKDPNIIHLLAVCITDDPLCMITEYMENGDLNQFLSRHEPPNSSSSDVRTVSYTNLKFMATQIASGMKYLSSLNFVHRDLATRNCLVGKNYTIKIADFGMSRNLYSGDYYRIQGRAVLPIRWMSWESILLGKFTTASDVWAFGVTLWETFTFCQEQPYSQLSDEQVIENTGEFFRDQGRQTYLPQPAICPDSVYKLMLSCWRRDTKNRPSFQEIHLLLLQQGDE
# Casein kinase I isoform gamma-1 (Homo sapiens), sequence (Q9HCP0 whole entry, looked up, the tested form may be a part, canonical isoform): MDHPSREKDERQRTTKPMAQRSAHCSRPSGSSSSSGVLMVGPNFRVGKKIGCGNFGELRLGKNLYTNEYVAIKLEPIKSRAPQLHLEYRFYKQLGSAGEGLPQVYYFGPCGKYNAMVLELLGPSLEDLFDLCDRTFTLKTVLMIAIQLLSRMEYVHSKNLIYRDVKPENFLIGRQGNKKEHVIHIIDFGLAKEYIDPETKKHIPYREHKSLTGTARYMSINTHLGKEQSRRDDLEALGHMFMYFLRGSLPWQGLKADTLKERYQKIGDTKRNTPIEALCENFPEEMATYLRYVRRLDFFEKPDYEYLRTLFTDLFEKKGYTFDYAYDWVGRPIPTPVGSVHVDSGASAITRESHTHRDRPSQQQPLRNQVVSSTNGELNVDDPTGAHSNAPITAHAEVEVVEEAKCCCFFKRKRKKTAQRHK
# Phosphatidylinositol 3-kinase C2 domain-containing subunit gamma (Homo sapiens), sequence (O75747 whole entry, the tested form may be a part): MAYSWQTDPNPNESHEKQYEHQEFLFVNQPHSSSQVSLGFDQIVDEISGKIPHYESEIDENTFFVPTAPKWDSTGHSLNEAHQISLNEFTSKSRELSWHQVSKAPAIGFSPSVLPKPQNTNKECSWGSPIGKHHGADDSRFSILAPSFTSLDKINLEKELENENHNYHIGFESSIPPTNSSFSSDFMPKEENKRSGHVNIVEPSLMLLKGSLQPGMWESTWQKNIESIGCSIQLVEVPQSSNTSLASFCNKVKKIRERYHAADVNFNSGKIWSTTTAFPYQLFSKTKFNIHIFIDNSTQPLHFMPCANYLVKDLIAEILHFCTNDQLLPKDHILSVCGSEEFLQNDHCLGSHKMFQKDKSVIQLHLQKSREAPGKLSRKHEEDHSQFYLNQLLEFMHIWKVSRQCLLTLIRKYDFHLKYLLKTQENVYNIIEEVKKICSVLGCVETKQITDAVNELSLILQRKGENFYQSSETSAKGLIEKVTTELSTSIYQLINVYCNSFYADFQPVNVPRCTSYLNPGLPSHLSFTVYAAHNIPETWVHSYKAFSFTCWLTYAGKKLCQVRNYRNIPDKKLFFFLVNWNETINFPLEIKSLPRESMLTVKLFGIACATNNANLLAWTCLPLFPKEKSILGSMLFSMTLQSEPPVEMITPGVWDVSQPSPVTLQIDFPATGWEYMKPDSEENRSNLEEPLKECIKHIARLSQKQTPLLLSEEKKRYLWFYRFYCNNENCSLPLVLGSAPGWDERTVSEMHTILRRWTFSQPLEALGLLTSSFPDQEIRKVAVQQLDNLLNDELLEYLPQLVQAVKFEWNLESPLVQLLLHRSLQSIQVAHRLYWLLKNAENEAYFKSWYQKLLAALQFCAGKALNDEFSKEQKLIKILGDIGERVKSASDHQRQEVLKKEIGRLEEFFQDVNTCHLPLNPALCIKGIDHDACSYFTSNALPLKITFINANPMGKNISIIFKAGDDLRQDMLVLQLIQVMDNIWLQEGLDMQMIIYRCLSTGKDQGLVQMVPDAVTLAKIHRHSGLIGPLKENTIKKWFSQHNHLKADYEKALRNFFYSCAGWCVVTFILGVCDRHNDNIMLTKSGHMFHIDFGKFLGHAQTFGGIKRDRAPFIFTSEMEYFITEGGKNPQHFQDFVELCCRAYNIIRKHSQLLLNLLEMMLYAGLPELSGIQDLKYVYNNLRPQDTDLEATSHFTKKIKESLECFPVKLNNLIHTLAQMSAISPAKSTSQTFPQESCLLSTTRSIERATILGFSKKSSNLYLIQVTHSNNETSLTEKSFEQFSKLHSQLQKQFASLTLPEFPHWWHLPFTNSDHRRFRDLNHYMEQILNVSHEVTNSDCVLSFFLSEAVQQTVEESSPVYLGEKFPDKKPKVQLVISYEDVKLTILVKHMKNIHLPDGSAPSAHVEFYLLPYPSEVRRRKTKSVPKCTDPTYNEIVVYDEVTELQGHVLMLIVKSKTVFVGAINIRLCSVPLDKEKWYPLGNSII
# Serine/threonine-protein kinase Nek9 (Homo sapiens), sequence (Q8TD19 whole entry, the tested form may be a part): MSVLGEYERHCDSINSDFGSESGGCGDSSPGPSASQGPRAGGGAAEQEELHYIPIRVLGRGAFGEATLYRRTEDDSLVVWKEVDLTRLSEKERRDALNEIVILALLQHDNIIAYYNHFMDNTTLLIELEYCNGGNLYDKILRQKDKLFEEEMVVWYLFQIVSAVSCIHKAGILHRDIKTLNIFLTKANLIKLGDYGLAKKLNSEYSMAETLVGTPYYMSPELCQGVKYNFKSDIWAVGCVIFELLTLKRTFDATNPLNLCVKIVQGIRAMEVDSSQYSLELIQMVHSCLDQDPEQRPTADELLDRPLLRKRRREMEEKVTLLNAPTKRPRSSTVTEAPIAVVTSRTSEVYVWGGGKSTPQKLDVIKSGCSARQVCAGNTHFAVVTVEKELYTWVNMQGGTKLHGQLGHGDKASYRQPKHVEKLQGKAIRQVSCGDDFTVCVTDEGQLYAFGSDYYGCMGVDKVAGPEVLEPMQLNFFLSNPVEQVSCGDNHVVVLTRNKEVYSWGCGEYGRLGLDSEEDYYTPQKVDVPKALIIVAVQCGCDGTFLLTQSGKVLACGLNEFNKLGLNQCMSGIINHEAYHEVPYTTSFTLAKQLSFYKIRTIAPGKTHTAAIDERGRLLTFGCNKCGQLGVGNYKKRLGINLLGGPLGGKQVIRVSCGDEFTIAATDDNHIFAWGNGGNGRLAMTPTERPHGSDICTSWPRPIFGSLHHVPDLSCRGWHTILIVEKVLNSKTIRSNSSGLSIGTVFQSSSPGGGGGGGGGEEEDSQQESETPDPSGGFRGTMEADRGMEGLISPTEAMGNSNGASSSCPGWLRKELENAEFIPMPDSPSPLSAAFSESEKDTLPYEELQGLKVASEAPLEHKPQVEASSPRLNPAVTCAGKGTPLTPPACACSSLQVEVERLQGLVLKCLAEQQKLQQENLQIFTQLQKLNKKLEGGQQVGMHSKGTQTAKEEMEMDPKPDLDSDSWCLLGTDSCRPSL
# Calcium/calmodulin-dependent protein kinase type 1G (Homo sapiens), sequence (Q96NX5 whole entry, the tested form may be a part): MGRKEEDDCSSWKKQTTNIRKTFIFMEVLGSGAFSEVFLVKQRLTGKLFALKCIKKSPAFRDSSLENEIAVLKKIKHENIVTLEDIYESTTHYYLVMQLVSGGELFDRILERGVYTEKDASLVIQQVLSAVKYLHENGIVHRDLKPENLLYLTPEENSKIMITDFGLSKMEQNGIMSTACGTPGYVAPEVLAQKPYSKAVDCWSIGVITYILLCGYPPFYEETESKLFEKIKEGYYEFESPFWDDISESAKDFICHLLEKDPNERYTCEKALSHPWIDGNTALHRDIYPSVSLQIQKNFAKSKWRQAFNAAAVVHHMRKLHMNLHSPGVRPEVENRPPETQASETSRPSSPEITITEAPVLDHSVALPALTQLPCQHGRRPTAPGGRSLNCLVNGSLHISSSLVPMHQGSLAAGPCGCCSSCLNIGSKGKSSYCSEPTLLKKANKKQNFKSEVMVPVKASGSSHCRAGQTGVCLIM
# Mitogen-activated protein kinase 9 (Homo sapiens), sequence (P45984 whole entry, looked up, the tested form may be a part): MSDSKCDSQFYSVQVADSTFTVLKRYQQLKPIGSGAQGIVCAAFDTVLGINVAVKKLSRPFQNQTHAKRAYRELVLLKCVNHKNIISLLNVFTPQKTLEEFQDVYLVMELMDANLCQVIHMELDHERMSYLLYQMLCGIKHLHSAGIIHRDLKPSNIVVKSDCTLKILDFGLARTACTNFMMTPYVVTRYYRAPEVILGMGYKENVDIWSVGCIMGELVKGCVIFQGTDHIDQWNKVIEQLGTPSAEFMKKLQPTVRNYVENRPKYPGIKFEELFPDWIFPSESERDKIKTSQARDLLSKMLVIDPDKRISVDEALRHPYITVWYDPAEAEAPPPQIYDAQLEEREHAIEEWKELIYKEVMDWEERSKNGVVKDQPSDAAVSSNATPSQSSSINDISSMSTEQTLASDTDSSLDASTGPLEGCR
compound,measurement,setting,value
Cc1ccc(NC(=O)c2ccc(CN(CCN(C)C)C(=O)c3cccnc3)cc2)cc1Nc1nccc(-c2cccnc2)n1,Activity,[1],87%
same,Activity,[2],97%
same,Activity,[3],33%
same,Activity,[4],100%
same,Activity,[5],80%
same,Activity,[6],100%
same,Activity,[7],inactive
same,Activity,[8],94%
same,Activity,[9],100%
same,Activity,[10],82%
same,Activity,[11],91%
same,Activity,[12],95%
same,Activity,[13],88%
same,Activity,[14],100%
same,Activity,[15],90%
same,Activity,[16],89%
same,Activity,[17],94%
same,Activity,[18],100%
same,Activity,[19],100%
same,Activity,[20],92%
same,Activity,[21],98%
